In ChEMBL document CHEMBL1137088, “Distamycin analogues with enhanced lipophilicity: synthesis and antimicrobial activity” (2004):
Converted amounts (≈) assume the structure as drawn. The source made the active and inactive calls. The rule behind the calls is not given here.

Tests used:
[1] = system: Enterococcus faecalis; assay: Antibacterial activity against Streptococcus faecalis NCTC 775 strain; na = not active; type: functional, organism-based
[2] = Antifungal activity against Candida albicans NCPF 3179 strain; na = not active; type: functional
[3] = system: Staphylococcus aureus; assay: Antibacterial activity against MRSA PHLS M1 strain; na = not active; type: functional, organism-based
[4] = system: Escherichia coli; assay: Antibacterial activity against Escherichia coli NCTC 9001 strain.; type: functional, organism-based
[5] = system: Mycolicibacterium fortuitum; assay: Antibacterial activity against Mycobacterium fortuitum NCTC 10394 strain.; type: functional
[6] = system: Klebsiella aerogenes; assay: Antibacterial activity against Klebsiella aerogenes WRL CN 345 strain; na = not active; type: functional, organism-based
[7] = system: Enterobacter cloacae; assay: Antibacterial activity against Enterobacter cloacae NCTC 10005 strain.; type: functional, organism-based
[8] = system: Staphylococcus aureus; assay: Antibacterial activity against Staphylococcus aureus NCTC 6571 strain; na = not active; type: functional, organism-based
[9] = system: Aspergillus nidulans; assay: Antifungal activity against Aspergillus nidulans CABI 0160037 strain; na = not active; type: functional
[10] = Antibacterial activity against Proteus vulgaris NCTC 4175 strain; na = not active; type: functional
[11] = system: Aspergillus niger; assay: Antifungal activity against Aspergillus niger IMI17454 strain; na = not active; type: functional
[12] = system: Aspergillus nidulans; assay: Antifungal activity against Aspergillus nidulans CABI 0160037 strain; type: functional
[13] = system: Klebsiella aerogenes; assay: Antibacterial activity against Klebsiella aerogenes WRL CN 345 strain.; type: functional, WRL CN 375; details: Klebsiella aerogenes, WRL CN 375; read-out: MIC
[14] = system: Enterococcus faecalis; assay: Antibacterial activity against Streptococcus faecalis NCTC 775 strain.; type: functional
[15] = system: Aspergillus niger; assay: Antifungal activity against Aspergillus niger IMI17454 strain.; type: functional; details: Aspergillus niger; read-out: MIC
[16] = system: Staphylococcus aureus; assay: Antibacterial activity against Staphylococcus aureus NCTC 6571 strain.; type: functional
[17] = system: Candida albicans; assay: Antifungal activity against Candida albicans NCPF 3179 strain.; type: functional; details: Candida albicans; read-out: MIC
[18] = system: Staphylococcus aureus; assay: Antibacterial activity against methicillin-resistant Staphylococcus aureus (MRSA) PHLS M1 strain.; type: functional
How it was run: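 Read-out is the minimum inhibitory concentration, reported in µM. Amoxycillin is tested alongside as the reference antibiotic.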

[19] = Antibacterial activity against Enterobacter cloacae NCTC 10005 strain; type: functional
[20] = system: Proteus vulgaris; assay: Antibacterial activity against Proteus vulgaris NCTC 4175 strain.; type: functional
[21] = system: Mycolicibacterium fortuitum; assay: Antibacterial activity against Mycobacterium fortuitum NCTC 10394 strain; na = not active; type: functional, organism-based

SMILES	MIC [2]	MIC [3]	MIC [4]	MIC [5]	MIC [7]	MIC [8]	MIC [10]	MIC [12]	MIC [13]	MIC [14]	MIC [15]	MIC [16]	MIC [17]	MIC [18]	MIC [19]	further results
CC(=O)Nc1cc(C(=O)Nc2cc(C(=O)Nc3cc(C(=O)NCCCN4CCOCC4)n(C)c3)n(CCC(C)C)c2)n(C)c1	inactive	inactive	inactive	140 µM (≈ 85.2 µg/mL)	inactive	inactive	inactive									MIC [1]: inactive; MIC [6]: inactive; MIC [9]: inactive; MIC [11]: inactive
CC(C)n1cc(NC(=O)c2cc(NCc3ccccc3)cn2C)cc1C(=O)Nc1cc(C(=O)NCCCN(C)C)n(C)c1		inactive	inactive	73.5 µM (≈ 43.1 µg/mL)	inactive		inactive	73.5 µM (≈ 43.1 µg/mL)	147 µM (≈ 86.3 µg/mL)	147 µM (≈ 86.3 µg/mL)	147 µM (≈ 86.3 µg/mL)	147 µM (≈ 86.3 µg/mL)	147 µM (≈ 86.3 µg/mL)			
CC(C)c1sc(NC(=O)c2cc(NC=O)cn2C)nc1C(=O)Nc1cc(C(=O)NCCCN(C)C)n(C)c1			inactive	19 µM (≈ 10.3 µg/mL)			inactive	9.5 µM (≈ 5.16 µg/mL)	38.1 µM (≈ 20.7 µg/mL)	9.5 µM (≈ 5.16 µg/mL)	38.1 µM (≈ 20.7 µg/mL)	4.8 µM (≈ 2.6 µg/mL)	38.1 µM (≈ 20.7 µg/mL)	19.1 µM (≈ 10.4 µg/mL)	9.5 µM (≈ 5.16 µg/mL)	
CC(C)CCn1cc(NC(=O)c2cc(NC(=O)c3cc([N+](=O)[O-])cn3C)cn2C)cc1C(=O)Nc1cc(C(=O)NCCCN(C)C)n(C)c1			inactive	15.8 µM (≈ 10.7 µg/mL)	inactive			25.8 µM (≈ 17.5 µg/mL)	15.8 µM (≈ 10.7 µg/mL)	15.8 µM (≈ 10.7 µg/mL)	15.8 µM (≈ 10.7 µg/mL)	31.6 µM (≈ 21.4 µg/mL)	15.8 µM (≈ 10.7 µg/mL)	126 µM (≈ 85.3 µg/mL)		MIC [20]: 126 µM (≈ 85.3 µg/mL)
Cc1sccc1C(=O)Nc1cc(C(=O)Nc2cc(C(=O)Nc3cc(C(=O)NCCCN(C)C)n(C)c3)n(C)c2)n(C)c1	inactive		inactive	35.4 µM (≈ 21 µg/mL)	inactive	inactive	inactive	70.8 µM (≈ 42 µg/mL)	70.8 µM (≈ 42 µg/mL)	141 µM (≈ 83.6 µg/mL)	141 µM (≈ 83.6 µg/mL)			141 µM (≈ 83.6 µg/mL)		
CC(=O)Nc1cc(C(=O)Nc2cc(C(=O)Nc3nc(C(=O)NCCCN(C)C)c(C(C)C)s3)n(C)c2)n(C)c1	inactive	inactive	inactive		inactive	inactive	inactive			74.5 µM (≈ 41.5 µg/mL)	74.5 µM (≈ 41.5 µg/mL)					MIC [6]: inactive; MIC [21]: inactive
CC(C)c1sc(NC(=O)c2cc(NC(=O)c3cc(NC=O)cn3C)cn2C)nc1C(=O)NCCCN(C)C			inactive	19 µM (≈ 10.3 µg/mL)				76.1 µM (≈ 41.3 µg/mL)	76.2 µM (≈ 41.4 µg/mL)	9.5 µM (≈ 5.16 µg/mL)	76.1 µM (≈ 41.3 µg/mL)	4.7 µM (≈ 2.55 µg/mL)	76.1 µM (≈ 41.3 µg/mL)	38.1 µM (≈ 20.7 µg/mL)	76.2 µM (≈ 41.4 µg/mL)	MIC [20]: 9.5 µM (≈ 5.16 µg/mL)
CN[C@@H]1[C@H](O[C@H]2[C@H](O[C@H]3[C@H](O)[C@@H](O)[C@H](N=C(N)N)[C@@H](O)[C@@H]3N=C(N)N)O[C@@H](C)[C@]2(O)C=O)O[C@@H](CO)[C@H](O)[C@H]1O [STREPTOMYCIN]												10.8 µM (≈ 6.28 µg/mL)				
CC(=O)Nc1cc(C(=O)Nc2cc(C(=O)Nc3cc(C(=O)NCCCN(C)C)n(C)c3)n(C)c2)n(C)c1			inactive	160 µM (≈ 81.7 µg/mL)		inactive		160 µM (≈ 81.7 µg/mL)	80 µM (≈ 40.8 µg/mL)	160 µM (≈ 81.7 µg/mL)	160 µM (≈ 81.7 µg/mL)		160 µM (≈ 81.7 µg/mL)	40 µM (≈ 20.4 µg/mL)	160 µM (≈ 81.7 µg/mL)	MIC [20]: 160 µM (≈ 81.7 µg/mL)
CC(C)n1cc(NC(=O)c2cc(NC(=O)c3cc(NC=O)cn3C(C)C)cn2C)cc1C(=O)NCCCN(C)C			inactive		inactive	inactive	inactive	150 µM (≈ 82.9 µg/mL)					75 µM (≈ 41.5 µg/mL)	150 µM (≈ 82.9 µg/mL)		MIC [1]: inactive; MIC [6]: inactive; MIC [11]: inactive; MIC [21]: inactive
OC(Cn1cncn1)(Cn1cncn1)c1ccc(F)cc1F [FLUCONAZOLE]	81.6 µM (≈ 25 µg/mL)							90.8 µM (≈ 27.8 µg/mL)			> 300 µM					
CC(=O)Nc1cc(C(=O)Nc2cc(C(=O)Nc3cc(C(=O)NCCCN4CCCC4)n(C)c3)n(C)c2)n(C)c1	inactive	inactive	inactive	76.9 µM (≈ 41.3 µg/mL)		inactive	inactive	153 µM (≈ 82.1 µg/mL)	153 µM (≈ 82.1 µg/mL)	153 µM (≈ 82.1 µg/mL)	153 µM (≈ 82.1 µg/mL)				153 µM (≈ 82.1 µg/mL)	
